# Measurements pooled from the literature.
# Target: Serine/threonine-protein kinase tousled-like 1 (TLK1, Homo sapiens, UniProt Q9UKI8)
# Residues used in one study (Q9UKI8 1-766): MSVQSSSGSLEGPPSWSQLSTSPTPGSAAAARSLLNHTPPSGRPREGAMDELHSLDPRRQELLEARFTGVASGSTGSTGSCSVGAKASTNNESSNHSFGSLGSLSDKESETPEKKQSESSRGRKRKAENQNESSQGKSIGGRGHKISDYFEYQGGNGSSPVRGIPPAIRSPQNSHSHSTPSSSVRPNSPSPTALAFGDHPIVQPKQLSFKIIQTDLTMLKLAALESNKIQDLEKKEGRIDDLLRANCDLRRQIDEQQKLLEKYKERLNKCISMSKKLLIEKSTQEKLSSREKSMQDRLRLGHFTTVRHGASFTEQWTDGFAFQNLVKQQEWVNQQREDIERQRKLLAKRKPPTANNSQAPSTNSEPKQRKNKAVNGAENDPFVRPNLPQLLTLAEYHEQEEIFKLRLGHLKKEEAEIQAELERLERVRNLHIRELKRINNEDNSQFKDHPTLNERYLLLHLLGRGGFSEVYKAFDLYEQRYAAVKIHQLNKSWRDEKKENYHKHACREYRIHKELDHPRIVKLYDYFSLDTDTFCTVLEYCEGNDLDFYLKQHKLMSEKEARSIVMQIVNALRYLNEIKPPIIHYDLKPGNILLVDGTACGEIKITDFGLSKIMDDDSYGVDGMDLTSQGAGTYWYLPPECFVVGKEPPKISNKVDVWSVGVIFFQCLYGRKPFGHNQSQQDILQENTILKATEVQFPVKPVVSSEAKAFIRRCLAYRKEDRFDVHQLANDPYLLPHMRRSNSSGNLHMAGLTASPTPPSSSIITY
Compound,assay,conditions,remaining binding [%]
N[C@H]1CCN(c2nccc(-c3cnn4ncccc34)n2)C1,binding,1 µM,64
COc1cnc(Nc2cccc(S(N)(=O)=O)c2)nc1N1CCN(c2ccccc2)CC1,"binding, competition with immobilised ligand",1 µM,80
C[C@@H]1CCN(c2nccc(-c3cnn4ncccc34)n2)C1,binding,1 µM,79
CCC(=O)N[C@@H]1CC[C@H](C(=O)N(C)c2ccc(-c3nc4ccccc4o3)cc2)C1,"cell-free assay, competition with immobilised ligand",1 µM,100
CN(C)c1nccc(-c2cnc3ncccn23)n1,binding,1 µM,81
C[C@@H](c1ccc(-n2cnc3c(N)ncnc32)cc1)N1CCc2nn(C)c(Cc3ccccc3)c2C1=O,"binding, competition with immobilised ligand",0.1 µM,81
Cc1nccc(COC(=O)N2C[C@@H]3[C@@H](CNC(=O)c4ccc5[nH]nnc5c4)[C@@H]3C2)n1,"cell-free assay, competition with immobilised ligand",1 µM,87
O=C(NCC1CCOCC1)c1n[nH]cc1NC(=O)c1c(F)cccc1F,"binding, competition with immobilised ligand",1 µM,87
F[C@@H]1CCN(c2nccc(-c3cnn4ncccc34)n2)C1,binding,1 µM,100
CC(=O)Nc1c(C(C)=O)c(=O)n(C)c2nc(-c3ccc(Cl)cc3Cl)c(-c3ccc(Cl)cc3)cc12,"cell-free assay, competition with immobilised ligand",1 µM,100
CC1CCCN1c1nccc(-c2cnn3ncccc23)n1 (centres unmarked),binding,1 µM,97
COc1cnc(Nc2cccc(S(N)(=O)=O)c2)nc1N1CCN(c2ccccc2)C(=O)C1,"binding, competition with immobilised ligand",1 µM,97
O=C(NCCCN1CCOCC1)c1ccc(Nc2nccc(-c3cc4ccccc4s3)n2)cc1,"binding, competition with immobilised ligand",1 µM,63
CN(CCCC(F)(F)F)c1nccc(-c2cnn3ncccc23)n1,binding,1 µM,100
CCc1ccccc1C(=O)Nc1n[nH]c2c(C)c(F)c(C3C(C#N)=C(C)N(C)C(C)=C3C#N)cc12,"cell-free assay, competition with immobilised ligand",1 µM,100
O=C(c1ccc(Nc2ncc(Cl)c(-c3ccc(Cl)s3)n2)cc1)N1CCC(N2CCCC2)CC1,"binding, competition with immobilised ligand",1 µM,32
O=C(Nc1cccnn1)N1CC(C/C=C/c2cncc(Oc3ccc(C(F)(F)F)cn3)n2)C1,"cell-free assay, competition with immobilised ligand",1 µM,98
COc1ncc2cc3ccccc3nc2c1C#N,"cell-free assay, competition with immobilised ligand",5 µM,86
O=C(Nc1ccc(Oc2ccc(F)cc2)cc1)N1CCc2ncccc2[C@H]1c1ccc(F)cc1,"cell-free assay, competition with immobilised ligand",1 µM,100
Cc1cnc(Nc2ccc(C(=O)N3CCC(N4CCCC4)CC3)cc2)nc1-c1cc2ccccc2s1,"binding, competition with immobilised ligand",1 µM,21
